Source: PubChem (Broad Institute)
A selection: hits, their analogues and other compounds. The true share with any hit is near 2.7%.
HIV Env fusion = HIV envelope-mediated fusion inhibition; AID 651610; inhibition, % at 12.3 µM; HeLa-JRFL Env/CEM21 cell fusion, luciferase; hit rate 1.1% among 360,000;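 active = mean replicate inhibition score of at least 50 and every replicate individually at or above 50; inconclusive = only one of the two criteria met; inactive = mean below 50 and not all replicates reaching 50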;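 note: 0% = plate neutral controls and 100% = maraviroc near 300 nM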
CFTR F508del cor = correctors of CFTR F508del function in bronchial epithelial cells. activity (quench increase), % at 7.58 µM. CFBE cells, YFP halide quenching; stimulated with forskolin plus potentiator P3; % fluorescence drop versus neutral controls. hit rate 0.36% among 350,000;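 active = mean added fluorescence quench of at least 8% versus neutral control, with both replicates also reaching 8%; inconclusive = only one of the mean or replicate conditions met; inactive = mean below 8% and not both replicates reaching 8%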;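 note: cells transiently co-express mutant CFTR-F508del with the halide-sensitive YFP; corrector assay measuring rescue of mutant channel to the surface after 24 h compound exposure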
E-selectin induc = E-selectin induction on HUVECs; HUVEC E-selectin immunofluorescence imaging; normalized: neutral wells 0, TNF-alpha wells 100; hit rate 0.37% among 260,000; AID 686992; P16581; activation, % at 7.58 µM;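 active = mean E-selectin-positive cell signal at least 10% of the positive control, reached in at least 60% of replicates, without over 20% cell loss; inconclusive = no rule given, readout overlaps actives, possibly toxicity-flagged; inactive = the rest, including those meeting only one limit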
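Test system: HUVEC | Signal: Immunofluorescence imaging | Read-out: Percent E-selectin-positive cells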
FGF22 binding = FGF22 (human) thermal shift binding. Q9HCT0. activity (Tm shift, normalised), % at 9.99 µM. hit rate 1.5% among 340,000. recombinant FGF22 thermal shift, SYPRO orange fluorescence; percent of sucrose octasulfate shift, DMSO zero;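 active = mean Tm shift, scaled 0 neutral to 100 positive control, at about 1.3% or above, every replicate too, limit read from the data; inconclusive = no clear call, values can overlap the other calls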
Target sequence (Q9HCT0 whole entry, looked up): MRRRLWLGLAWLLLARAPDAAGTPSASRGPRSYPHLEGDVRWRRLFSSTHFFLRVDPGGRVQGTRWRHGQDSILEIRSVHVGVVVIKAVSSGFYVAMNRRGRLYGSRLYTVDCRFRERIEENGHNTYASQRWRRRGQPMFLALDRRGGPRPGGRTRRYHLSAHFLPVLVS
S100A4 inh HTS = S100A4-myosin IIA interaction inhibition; hit rate 0.14% among 360,000; inhibition, % at 10.7 µM; P26447; S100A4/TAMRA-MyoIIA peptide fluorescence polarization;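 active = mean inhibition of at least 70% across replicates, with every replicate also reaching that level; inconclusive = mean inhibition reaches 70% but some replicates fall short; inactive = mean inhibition below 70%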
Target sequence (P26447 whole entry, looked up): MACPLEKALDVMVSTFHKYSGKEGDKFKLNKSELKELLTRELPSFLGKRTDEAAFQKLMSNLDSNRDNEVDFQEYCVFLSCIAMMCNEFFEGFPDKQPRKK
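assay system = human S100A4 monomer with TAMRA-labelled myosin IIA peptide | also added = labelled myosin peptide probe, 5 nM | incubation = 5 min between mix addition and reading | control set = DMSO and TFP controls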
Numbers without * were called inactive; ? = inconclusive; · = no result given; ! = a repeat was not active; [ ] = another dose, or the depositor's remark.

SMILES	HIV Env fusion	CFTR F508del cor	E-selectin induc	FGF22 binding	S100A4 inh HTS
CN1C[C@H]2[C@@H](c3ccccc31)[C@@H](CO)N2C(=O)Nc1ccc(F)cc1	·	-3	1	·	6
COc1ccc(S(=O)(=O)Nc2ccc3c(c2)CC(=O)N([C@H](C)CO)C[C@H](C)[C@@H](CN(C)S(=O)(=O)c2ccc(Cl)cc2)O3)cc1	4[16.7 µM]	3	0	0	-15
CC(C)C(=O)Nc1ccc2c(c1)C(=O)N(C)[C@H]1CC[C@H](CC(=O)NCc3ccccc3F)O[C@@H]1CO2	-8[16.7 µM]	1	0	0	·
CC[C@]1(C(=O)OC)[C@H]2C(=O)N(Cc3ccccc3)C(=O)[C@H]2[C@H]2CN=C(SCC3CC3)N21	81*	-2	0	0	2
C[C@@H]1CN([C@@H](C)CO)C(=O)c2cc(-c3ccccc3)cnc2O[C@H]1CN(C)C(=O)NC1CCCC1	-12[16.7 µM]	2	0	0	0
O=C(C[C@@H]1C=C[C@@H](NC(=O)CC2CC2)[C@H](CO)O1)NCc1ccc(Cl)cc1	55*[16.7 µM]	0	0	0	9
Cc1ccccc1NC(=S)Nn1cnnc1	-3	-3	·	0	-7
CCOC(=O)c1cc2sccc2n1CC(=O)OC(C)C	6	·	·	0	3
CN(C)S(=O)(=O)c1ccc(C(=O)NCCN2C(=O)S/C(=C\c3cccnc3)C2=O)cc1	18	0	·	43*	-1
CC1(S(=O)(=O)O)CC(=O)c2ccccc2C1=O (configuration not stated)	10	8.1*	0	0	-3
O=C(CSc1nc2ccccc2c(=O)n1-c1ccccc1F)NC1CC1	3	·	·	0	5
COc1ccc2nc(C)cc(N/N=C/c3ccc(F)cc3)c2c1	90*	-1	1	0	4
Cc1ccc(C)c(SCC(=O)OCC(=O)NCc2ccccc2)c1	8	5	·	44*	1
CCOc1ccccc1N1CCN(C(=O)CSc2ccc3c(c2)OCCO3)CC1	-2	3	79*	0	-2
CC(=O)OCC1OC(COC(C)=O)(c2ccc(C)cc2)C(OC(C)=O)C1OC(C)=O (configuration not stated)	-53	0	-1	51*	3
O=C(O)c1c(-c2ccc(Cl)cc2)cn2ccccc12	22	-1	·	43*	-1
CCc1cc(-c2n[nH]c(C)c2-c2nc3ccccc3n2C)c(O)cc1O	10	-1	·	0	2
CCCC#Cc1ccc2c(c1)O[C@@H](CN(C)S(=O)(=O)c1cccc(F)c1)[C@H](C)CN([C@@H](C)CO)S2(=O)=O	21[16.7 µM]	4	0	-1	-6
C[C@@H]1CCCCO[C@@H](CN(C)Cc2ccc(C(F)(F)F)cc2)[C@@H](C)CN([C@H](C)CO)C(=O)c2cc(NS(=O)(=O)c3ccc(F)cc3)ccc2O1	2[16.7 µM]	2	0	1	4
COc1cccc(S(=O)(=O)N2CC3(CN(C(=O)Nc4cccc(F)c4)[C@H](CO)c4[nH]c5cc(OC)ccc5c43)C2)c1	80*[16.7 µM]	-2	0	0	9
CCOc1ccccc1NC(=O)N1CCC(NC(=O)C2CCCCC2)CC1	4	-2	35*	0	-26
O=C(C[C@@H]1CC[C@@H](NC(=O)NC2CCCC2)[C@H](CO)O1)NCc1ccc(F)cc1	-14[16.7 µM]	1	0	0	120*
COc1ccc(NC(=O)N[C@@H]2CC[C@@H](CCNC(=O)Cc3ccncc3)O[C@@H]2CO)cc1	5[16.7 µM]	-2	-1	0	1
CC=Cc1ccc2n(c1=O)C[C@H]1[C@H](CO)[C@@H](C(=O)N[C@@H](C)c3ccccc3)[C@@H]2N1Cc1ccncc1 (mixture of isomers)	·	1	0	16*	?
COc1ccc(NC(=O)N(C)C[C@@H]2Oc3ncc(C#C[C@@H](C)O)cc3C(=O)N([C@@H](C)CO)C[C@H]2C)cc1	1[16.7 µM]	-1	0	0	-7
SMILES	HIV Env fusion	CFTR F508del cor	E-selectin induc	FGF22 binding	S100A4 inh HTS
C[C@H]1CN([C@@H](C)CO)C(=O)c2cccc(NC(=O)C3CC3)c2O[C@@H]1CN(C)CC1CC1	·	2	-3	0	25
CCn1c(C)[n+](Cc2ccccc2)c2ccc(C(=O)OC)cc21	-1	0	·	43*	-2
COc1ccc(NS(=O)(=O)c2cccc(C(=O)OCC(=O)Nc3cc(C)on3)c2)cc1	-136	·	·	·	·
CCNC(=O)CC1C(=O)N(CC)C(=S)N1NC(=O)c1ccc(Cl)cc1 (configuration not stated)	13	·	·	·	·
CNC(=O)CSc1nnc(-c2ccc3c(c2)OCO3)n1C	-11	-4	3	43*	-25
O=C(Nc1nnc(-c2cccs2)o1)c1ccc(S(=O)(=O)N2CCOCC2)cc1	0	3	·	44*	6
CCC(=O)Nc1ccc2c(c1)OC[C@H](C)N(C(=O)NC(C)C)C[C@H](C)[C@H](OC)CN(C)C2=O	13[16.7 µM]	2	0	0	-4
CCCC#Cc1cnc2c(c1)C(=O)N([C@H](C)CO)C[C@H](C)[C@@H](CN(C)C(=O)Nc1ccccc1F)O2	10[16.7 µM]	3	0	0	1
Cc1noc(C)c1S(=O)(=O)N(C)C[C@@H]1Oc2ccc(NC(=O)Nc3ccc(F)cc3)cc2CC(=O)N([C@H](C)CO)C[C@H]1C	-5[16.7 µM]	2	45*	-1	7
C[C@H]1CN([C@@H](C)CO)C(=O)CCCn2nncc2CO[C@H]1CN(C)S(=O)(=O)c1ccc2c(c1)OCCCO2	-20	2	·	0	117*!
C/C(=N\NC(=O)c1c(Cl)c(C)nn1C)c1ccc(NC(=O)C2CCC2)cc1	4	11*	-1	0	1
CC(C)NC(=O)N1C[C@@H]2[C@H](c3ccccc31)[C@@H](CO)N2C(=O)c1cccnc1	·	0	0	0	-4
O=[N+]([O-])c1ccc(O)c(/C=N/Nc2ccc(Cl)nn2)c1	82*	·	·	·	·
CC#CC[N+](C)(C)CCCCCCCCCCCC	62*	4	1	0	-3
COc1ccc(N2CC(C(=O)Nc3ccc(S(=O)(=O)N4CCCC4)cc3)CC2=O)cc1 (configuration not stated)	-17	-2	0	0	3
COc1ccc(/C=C/C(=O)O)cc1S(=O)(=O)NC1CCS(=O)(=O)C1 (configuration not stated)	15	0	·	44*	0
CCC(=O)Nc1ccc2c(c1)C(=O)N(C)[C@@H]1CC[C@H](CC(=O)NCc3ccccc3Cl)O[C@@H]1CO2	-4[16.7 µM]	0	0	0	-24
O=C(NC(O)C(=O)c1ccccc1)c1ccc(F)cc1 (configuration not stated)	-13	5	41*	0	-1
CC(=O)c1c(C)oc2c1C(=O)c1ccccc1C2=O	13	·	0	0	8
CCOC(=O)C1(Cc2cccc(OC)c2)CCN(Cc2cccc(OC)c2O)CC1	17	0	·	-1	6
